The test system of series [1] is Madin–Darby Canine Kidney (MDCK) cells. The series is described as follows: In vitro cytotoxicity. The class given is cell-based. The settings on record: 12 h. The method, boiled down:
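MDCK cells seeded at 5×10³ cells/well in DMEM with 10% FBS and 1% penicillin/streptomycin, then held 24 h at 37°C. Treated with test formulations diluted in DMEM at 1, 10, 25, 50, 100, 250 and 500 µg/mL drug equivalent, with matching excipient-only controls, for 12 h. WST-8 was added for 2 h and absorbance read at 450 nm. Viability is expressed relative to untreated cells.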

A short description of another series: In vitro drug release. The settings on record: 37°C, 100 rpm. The class given is physicochemical. Summed up:
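Drug release from the formulation and from free drug was tested in 900 mL of 0.1 N HCl (pH 1.2) or phosphate buffer (pH 6.8). USP apparatus I (basket) was run at 100 rpm and 37±0.2°C. Results are given as cumulative percentage released over time.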

In series [2] the test system is CT26 (murine colon cancer) tumor. As to the kind of experiment: In vivo tumor growth inhibition in CT26 tumor-bearing mice. Also on record: species or system BALB/c mice. Summed up: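 Female BALB/c mice, 6 weeks old, received 1×10⁶ CT26 cells in PBS in the right dorsal flank. At 70–100 mm³, mice were randomised to seven groups of 14: untreated; IV drug 3.3 or 10 mg/kg once biweekly; oral aqueous drug 10 mg/kg daily; oral formulation at 2.5, 10 or 20 mg/kg equivalent daily, for 21 days. Mice were fasted 4 h before and 2 h after dosing. Caliper volume (width²×length×0.52) was recorded every 3 days. Day-21 tumors were weighed and stained for CD31, PCNA and TUNEL.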

Series [3] relates to HCT116 (human colon cancer) tumor. As to the kind of experiment: In vivo tumor growth inhibition in HCT116 tumor-bearing mice. Also noted: species or system BALB/c nude mice. The method, boiled down: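 Female BALB/c nude mice, 6 weeks old, received 1×10⁷ HCT116 cells in PBS in the right dorsal flank. At 70–100 mm³, mice were randomised to the same seven arms: untreated; IV drug 3.3 or 10 mg/kg biweekly; oral aqueous drug 10 mg/kg daily; oral formulation at 2.5, 10 or 20 mg/kg daily, for 21 days. Mice were fasted 4 h before and 2 h after dosing. Caliper volume (width²×length×0.52) was recorded every 3 days, and tumors were weighed at day 21.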

[4] abbreviates: CT26, once-biweekly IV 10 mg/kg OP, 21 days.
[5] abbreviates: HCT116 tumors, day 21, groups OP-IV (10), ODSF (10), ODSF (20).

The compound `O=C1[O][Pt]2([NH][C@@H]3CCCC[C@H]3[NH]2)[O]C1=O` (relative stereo) [OP, cis-[(1R,2R)-1,2-cyclohexanediamine-N,N’] [oxalato(2)-O,O´] platinum] showed a Cell viability in series [1] (250 µg/mL) of 74.8±6.82%. In addition, the Cell viability in series [1] (500 µg/mL) came out at 55.3±7.79%. Further, the “Concentrations at which cytotoxicity was demonstrated” value in series [1] is given as “higher than 100 µg/mL”. In the series “In vitro drug release” (pH 1.2 (0.1 N HCl), at 60 min), the Cumulative drug release entry is on record as “exceeded 90%”. In addition, in “In vitro drug release” (pH 6.8 phosphate buffer, at 120 min), the Cumulative drug release entry is “exceeded 90%”. Further, the “Inhibition of tumor growth rate compared to the control group” value in series [2] (CT26, once-biweekly IV 3.3 mg/kg OP, 21 days) is 40.0%. In addition, in series [2] (setting [4]), the “Tumor suppression compared to the OP-S (10) group” value was 53.3% and the “Tumor suppression compared to the control group” value is recorded as 70.2%. Besides, the “Reduction of isolated tumor mass compared to the controls” value in series [2] (CT26, once-biweekly IV 10 mg/kg OP, day 21) turned out to be 71.7%. For the same compound, in series [2] (CT26 tumors, day 21, groups ODSF (10), ODSF (20), OP-IV (10)), the “TUNEL-positive cells (apoptosis) compared to the controls” value is on record as “significant increases in the number of TUNEL-positive cells”. Besides, the “CD31-positive microvessels (immunohistochemistry)” value in series [2] (CT26 tumors, day 21, groups OP-IV (3.3), OP-S (10), ODSF (10), ODSF (20)) was “greater numbers of microvessels”. The “Numbers of PCNA-positive cells (proliferation)” value in series [2] (CT26 tumors, day 21, groups OP-S, OP-IV (10), ODSF (10), ODSF (20), listed as OP-S) is “significantly higher”. Further, the “Reduction in tumor volume compared to controls” value in series [3] (HCT116, once-biweekly IV 3.3 mg/kg OP) is 33.5%. In series [3] (setting [5]), the “Numbers of CD31-positive microvessels compared to the control and OP-S (10) groups” value was “marked reductions”; the “Numbers of PCNA-positive proliferating cells compared to the control and OP-S (10) groups” value was “marked reductions”; the “TUNEL-positive apoptotic cells compared to the control and OP-S (10) groups” value was “significantly greater numbers of TUNEL-positive apoptotic cells”.
